# Calls of active or inactive are those of the source. The rule behind the calls is not given here.
# Experiments:
# Rattus norvegicus [1] = assay: Antisecretory activity in 5-hrs pyloric ligated rat assessed as pH of gastric contents at 100 mg/kg, po administered 2 hrs prior to pyloric ligation measured after 1 hr (reference value: 1.1 no-unit); assay type: functional, Stomach
# Rattus norvegicus [2] = assay: Antisecretory activity in 5-hrs pyloric ligated rat assessed as pH of gastric contents at 25 mg/kg, po administered 2 hrs prior to pyloric ligation measured after 1 hr (reference value: 1.07 +/- 0.01 no-unit); assay type: functional, Stomach
# In short: (§1)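 Rats given a single po dose (12.5–100 mg/kg) 2 h before a 5-h pyloric ligation. Gastric secretion was assayed for pH, volume (mL/100 g) and total acid output ([…]), with % inhibition relative to controls. Groups had 5–15 rats, with 39 controls. Values are means ± SE from several experiments, and significance versus control was taken at p < 0.05 or 0.01.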
# Rattus norvegicus [3] = assay: Antisecretory activity in 5-hrs pyloric ligated rat assessed as pH of gastric contents at 12.5 mg/kg, po administered 2 hrs prior to pyloric ligation measured after 1 hr (reference value: 1.07 +/- 0.01 no-unit); assay type: functional, Stomach; in short: as §1
# Rattus norvegicus [4] = assay: Antisecretory activity in 5-hrs pyloric ligated rat assessed as pH of gastric contents at 50 mg/kg, po administered 2 hrs prior to pyloric ligation measured after 1 hr (reference value: 1.07 +/- 0.01 no-unit); assay type: functional, Stomach; in short: as §1
# Rattus norvegicus [5] = assay: Antisecretory activity in 5-hrs pyloric ligated rat assessed as pH of gastric contents at 100 mg/kg, po administered 2 hrs prior to pyloric ligation measured after 1 hr (reference value: 1.07 to 1.1 no-unit); assay type: functional, Stomach
# Rattus norvegicus [6] = assay: Antisecretory activity in 5-hrs pyloric ligated rat assessed as volume of gastric secretion at 12.5 mg/kg, po administered 2 hrs prior to pyloric ligation measured per 100 gm of tissue (reference value: 4.05 +/- 0.21 ml); assay type: functional, Stomach; in short: as §1
# Rattus norvegicus [7] = assay: Antisecretory activity in 5-hrs pyloric ligated rat assessed as volume of gastric secretion at 25 mg/kg, po administered 2 hrs prior to pyloric ligation measured per 100 gm of tissue (reference value: 4.05 +/- 0.21 ml); assay type: functional, Stomach; in short: as §1
# Rattus norvegicus [8] = assay: Antisecretory activity in 5-hrs pyloric ligated rat assessed as volume of gastric secretion at 50 mg/kg, po administered 2 hrs prior to pyloric ligation measured per 100 gm of tissue (reference value: 4.05 +/- 0.21 ml); assay type: functional, Stomach; in short: as §1
# Rattus norvegicus [9] = assay: Antisecretory activity in 5-hrs pyloric ligated rat assessed as volume of gastric secretion at 100 mg/kg, po administered 2 hrs prior to pyloric ligation measured per 100 gm of tissue (reference value: 4.05 +/- 0.21 ml); assay type: functional, Stomach; in short: as §1
# Rattus norvegicus [10] = assay: Antisecretory activity in 5-hrs pyloric ligated rat assessed as inhibition of total acid output at 12.5 mg/kg, po administered 2 hrs prior to pyloric ligation (reference value: 0%); assay type: functional; in short: as §1
# Rattus norvegicus [11] = assay: Antisecretory activity in 5-hrs pyloric ligated rat assessed as inhibition of total acid output at 25 mg/kg, po administered 2 hrs prior to pyloric ligation (reference value: 0%); assay type: functional; in short: as §1
# Rattus norvegicus [12] = assay: Antisecretory activity in 5-hrs pyloric ligated rat assessed as inhibition of total acid output at 50 mg/kg, po administered 2 hrs prior to pyloric ligation (reference value: 0%); assay type: functional; in short: as §1
# Rattus norvegicus [13] = assay: Antisecretory activity in 5-hrs pyloric ligated rat assessed as inhibition of total acid output at 100 mg/kg, po administered 2 hrs prior to pyloric ligation (reference value: 0%); assay type: functional; in short: as §1
# Canis familiaris [14] = assay: Antisecretory activity in histamine-stimulated dog assessed as pH of gastric contents at 1.6 mg/kg, po administered 18 and 2 hrs prior to histamine challenge (reference value: 1 no-unit); assay type: functional, Canis lupus familiaris, Stomach
# Canis familiaris [15] = assay: Antisecretory activity in histamine-stimulated dog assessed as pH of gastric contents at 3.1 mg/kg, po administered 18 and 2 hrs prior to histamine challenge (reference value: 1 no-unit); assay type: functional, Canis lupus familiaris, Stomach
# Canis familiaris [16] = assay: Antisecretory activity in histamine-stimulated dog assessed as pH of gastric contents at 6.2 mg/kg, po administered 18 and 2 hrs prior to histamine challenge (reference value: 1 no-unit); assay type: functional, Canis lupus familiaris, Stomach
# Canis familiaris [17] = assay: Antisecretory activity in histamine-stimulated dog assessed as pH of gastric contents at 12.5 mg/kg, po administered 18 and 2 hrs prior to histamine challenge (reference value: 1 no-unit); assay type: functional, Canis lupus familiaris, Stomach
# Canis familiaris [18] = assay: Antisecretory activity in histamine-stimulated dog assessed as pH of gastric contents at 25 mg/kg, po administered 18 and 2 hrs prior to histamine challenge (reference value: 1 no-unit); assay type: functional, Canis lupus familiaris, Stomach
# Canis familiaris [19] = assay: Antisecretory activity in histamine-stimulated dog assessed as volume of gastric secretion at 1.6 mg/kg, po administered 18 and 2 hrs prior to histamine challenge measured per 15 mins (reference value: 14.7 ml); assay type: functional, Canis lupus familiaris, Stomach
# Canis familiaris [20] = assay: Antisecretory activity in histamine-stimulated dog assessed as volume of gastric secretion at 3.1 mg/kg, po administered 18 and 2 hrs prior to histamine challenge measured per 15 mins (reference value: 14.7 ml); assay type: functional, Canis lupus familiaris, Stomach
# Canis familiaris [21] = assay: Antisecretory activity in histamine-stimulated dog assessed as volume of gastric secretion at 6.2 mg/kg, po administered 18 and 2 hrs prior to histamine challenge measured per 15 mins (reference value: 14.7 ml); assay type: functional, Canis lupus familiaris, Stomach
# Canis familiaris [22] = assay: Antisecretory activity in histamine-stimulated dog assessed as volume of gastric secretion at 12.5 mg/kg, po administered 18 and 2 hrs prior to histamine challenge measured per 15 mins (reference value: 14.7 ml); assay type: functional, Canis lupus familiaris, Stomach
# Canis familiaris [23] = assay: Antisecretory activity in histamine-stimulated dog assessed as volume of gastric secretion at 25 mg/kg, po administered 18 and 2 hrs prior to histamine challenge measured per 15 mins (reference value: 14.7 ml); assay type: functional, Canis lupus familiaris, Stomach
# Canis familiaris [24] = assay: Antisecretory activity in histamine-stimulated dog assessed as inhibition of total acid output at 1.6 mg/kg, po administered 18 and 2 hrs prior to histamine challenge (reference value: 0%); assay type: functional; conditions: Canis lupus familiaris
# Canis familiaris [25] = assay: Antisecretory activity in histamine-stimulated dog assessed as inhibition of total acid output at 3.1 mg/kg, po administered 18 and 2 hrs prior to histamine challenge (reference value: 0%); assay type: functional; conditions: Canis lupus familiaris
# Canis familiaris [26] = assay: Antisecretory activity in histamine-stimulated dog assessed as inhibition of total acid output at 6.2 mg/kg, po administered 18 and 2 hrs prior to histamine challenge (reference value: 0%); assay type: functional; conditions: Canis lupus familiaris
# Canis familiaris [27] = assay: Antisecretory activity in histamine-stimulated dog assessed as inhibition of total acid output at 12.5 mg/kg, po administered 18 and 2 hrs prior to histamine challenge (reference value: 0%); assay type: functional; conditions: Canis lupus familiaris
# Canis familiaris [28] = assay: Antisecretory activity in histamine-stimulated dog assessed as inhibition of total acid output at 25 mg/kg, po administered 18 and 2 hrs prior to histamine challenge (reference value: 0%); assay type: functional; conditions: Canis lupus familiaris
# Mus musculus = species: Mus musculus; assay: Anticholinergic activity in mouse assessed as induction of mydriasis; assay type: functional, organism-based
# Heart = assay: Anticholinergic activity in guinea pig auricle assessed as carbamylcholine-induced depression of heart rate after 5 mins; assay type: functional, tissue-based; conditions: Cavia porcellus
# In short: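 Isolated guinea pig auricles in Krebs-Henseleit solution at 35 °C. Compound dissolved in Me2SO-H2O, added to the bath, and left on the tissue for 5 min. Read-out was the dose-related carbamylcholine-induced fall in spontaneous heart rate.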
# Trachea = assay: Anticholinergic activity in guinea pig trachea assessed as carbamylcholine-induced constriction at 10 uM; assay type: functional, tissue-based; conditions: Cavia porcellus
# In short: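 Guinea pig trachea set up in the same bath system as the auricle preparation. Compound in Me2SO-H2O was added to the bath at 10^-5 M. Read-out was the dose-related response to carbamylcholine.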
# [29] = target: Histamine H2 receptor (Cavia porcellus) (UniProt P47747); assay: Inhibition of histamine H2 receptor in guinea pig atria assessed as inhibition of histamine response
# Rattus norvegicus [30] = assay: Antisecretory activity in po dosed 5-hrs pyloric ligated rat assessed as increase in pH of gastric secretions administered 2 hrs prior to pyloric ligation measured after 1 hr; assay type: functional, organism-based; conditions: Stomach; in short: as §1
# Rattus norvegicus [31] = assay: Antisecretory activity in po dosed 5-hrs pyloric ligated rat assessed as decrease in volume of gastric secretions administered 2 hrs prior to pyloric ligation; assay type: functional, organism-based; conditions: Stomach; in short: as §1
# Rattus norvegicus [32] = assay: Antisecretory activity in po dosed 5-hrs pyloric ligated rat assessed as decrease in total acidity of gastric secretions administered 2 hrs prior to pyloric ligation; assay type: functional, organism-based; conditions: Stomach; in short: as §1
# Canis familiaris [33] = assay: Antisecretory activity in po dosed histamine-stimulated dog assessed as increase in pH of gastric secretions administered 18 and 2 hrs prior to histamine challenge; assay type: functional, organism-based; conditions: Canis lupus familiaris; Stomach
# Canis familiaris [34] = assay: Antisecretory activity in po dosed histamine-stimulated dog assessed as decrease in volume of gastric secretions administered 18 and 2 hrs prior to histamine challenge; assay type: functional, organism-based; conditions: Canis lupus familiaris; Stomach
# Canis familiaris [35] = assay: Antisecretory activity in po dosed histamine-stimulated dog assessed as decrease in total acidity of gastric secretions administered 18 and 2 hrs prior to histamine challenge; assay type: functional, organism-based; conditions: Canis lupus familiaris; Stomach
# Histamine H2 receptor (Cavia porcellus), sequence (P47747 whole entry): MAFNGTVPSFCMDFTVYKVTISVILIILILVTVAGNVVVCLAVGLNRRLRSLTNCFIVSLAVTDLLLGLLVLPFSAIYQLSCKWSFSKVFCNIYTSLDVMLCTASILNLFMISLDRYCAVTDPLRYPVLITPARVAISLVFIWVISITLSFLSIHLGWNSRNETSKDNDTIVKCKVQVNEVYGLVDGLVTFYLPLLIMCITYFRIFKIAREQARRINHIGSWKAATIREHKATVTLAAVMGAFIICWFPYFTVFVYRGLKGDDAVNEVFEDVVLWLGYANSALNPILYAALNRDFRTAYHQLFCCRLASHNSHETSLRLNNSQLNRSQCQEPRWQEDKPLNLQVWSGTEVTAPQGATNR
compound,measurement,setting,value
Cc1c2c(c(C)n1C1CCCC1)C(C)(C(N)=O)CC2(C)C (stereo unspecified),pH,Rattus norvegicus [1],1.3
Cc1c2c(c(C)n1C(C)C)C(C)(C(N)=O)CC2(C)C (stereo unspecified),pH,Rattus norvegicus [1],1.8
Cc1c2c(c(C)n1-c1ccc(F)cc1)C(C)(C(N)=O)CC2(C)C (stereo unspecified),pH,Rattus norvegicus [1],1.4
Cc1c2c(c(C)n1CC1CC1)C(C)(C(N)=O)CC2(C)C (stereo unspecified),pH,Rattus norvegicus [1],5.1
Cc1c2c(c(C)n1-c1ccccc1)C(C)(C(N)=O)CC2(C)C (stereo unspecified),pH,Rattus norvegicus [2],1.83
same,pH,Rattus norvegicus [3],1.34
same,pH,Rattus norvegicus [4],3.28
same,pH,Rattus norvegicus [5],6.2
same,Activity,Rattus norvegicus [6],2.66 mL
same,Activity,Rattus norvegicus [7],2.16 mL
same,Activity,Rattus norvegicus [8],1.66 mL
same,Activity,Rattus norvegicus [9],1.19 mL
same,inhibition in vivo at 12.5 mg/kg,Rattus norvegicus [10],41%
same,inhibition in vivo at 25 mg/kg,Rattus norvegicus [11],52%
same,inhibition in vivo at 50 mg/kg,Rattus norvegicus [12],75%
same,inhibition in vivo at 100 mg/kg,Rattus norvegicus [13],100%
same,pH,Canis familiaris [14],1.2
same,pH,Canis familiaris [15],1.8
same,pH,Canis familiaris [16],3.9
same,pH,Canis familiaris [17],4.7
same,pH,Canis familiaris [18],6.7
same,Activity,Canis familiaris [19],11.9 mL
same,Activity,Canis familiaris [20],3.8 mL
same,Activity,Canis familiaris [21],2 mL
same,Activity,Canis familiaris [22],4.8 mL
same,Activity,Canis familiaris [23],2.4 mL
same,inhibition in vivo at 1.6 mg/kg,Canis familiaris [24],49%
same,inhibition in vivo at 3.1 mg/kg,Canis familiaris [25],84%
same,inhibition in vivo at 6.2 mg/kg,Canis familiaris [26],95%
same,inhibition in vivo at 12.5 mg/kg,Canis familiaris [27],88%
same,inhibition in vivo at 25 mg/kg,Canis familiaris [28],93%
same,Activity,Mus musculus,inactive
same,Activity,Heart,inactive
same,Activity,Trachea,inactive
same,inhibition,[29],Active
same,Activity,Rattus norvegicus [30],Dose-dependent effect
same,inhibition,Rattus norvegicus [31],Dose-dependent effect
same,inhibition,Rattus norvegicus [32],Dose-dependent effect
same,Activity,Canis familiaris [33],Dose-dependent effect
same,inhibition,Canis familiaris [34],Dose-dependent effect
same,inhibition,Canis familiaris [35],Dose-dependent effect
Cc1cccc(-n2c(C)c3c(c2C)C(C)(C(N)=O)CC3(C)C)c1 (stereo unspecified),pH,Rattus norvegicus [1],1.2
Cc1c2c(c(C)n1Cc1ccccc1)C(C)(C(N)=O)CC2(C)C (stereo unspecified),pH,Rattus norvegicus [1],1
Cc1[nH]c(C)c2c1C(C)(C)CC2(C)C(N)=O (stereo unspecified),pH,Rattus norvegicus [1],1.4
Cc1ccc(-n2c(C)c3c(c2C)C(C)(C(N)=O)CC3(C)C)cc1 (stereo unspecified),pH,Rattus norvegicus [1],1.1
CCn1c(C)c2c(c1C)C(C)(C(N)=O)CC2(C)C (stereo unspecified),pH,Rattus norvegicus [1],4.8
CCCCn1c(C)c2c(c1C)C(C)(C(N)=O)CC2(C)C (stereo unspecified),pH,Rattus norvegicus [1],2.5
Cc1c2c(c(C)n1-c1ccccc1Cl)C(C)(C(N)=O)CC2(C)C (stereo unspecified),pH,Rattus norvegicus [1],1.1
Cc1ccccc1-n1c(C)c2c(c1C)C(C)(C(N)=O)CC2(C)C (stereo unspecified),pH,Rattus norvegicus [1],1
Cc1c2c(c(C)n1-c1cccc(Cl)c1)C(C)(C(N)=O)CC2(C)C (stereo unspecified),pH,Rattus norvegicus [1],1.1
CN/C(=N\CCSCc1nc[nH]c1C)NC#N [CIMETIDINE],pH,Rattus norvegicus [1],2.1
Cc1c2c(c(C)n1C1CCC1)C(C)(C(N)=O)CC2(C)C (stereo unspecified),pH,Rattus norvegicus [1],2.2
CCCn1c(C)c2c(c1C)C(C)(C(N)=O)CC2(C)C (stereo unspecified),pH,Rattus norvegicus [1],5.3
Cc1c2c(c(C)n1C1CC1)C(C)(C(N)=O)CC2(C)C (stereo unspecified),pH,Rattus norvegicus [1],3.7
Cc1c2c(c(C)n1-c1ccc(Cl)cc1)C(C)(C(N)=O)CC2(C)C (stereo unspecified),pH,Rattus norvegicus [1],1.2
Cc1c2c(c(C)n1C)C(C)(C(N)=O)CC2(C)C (stereo unspecified),pH,Rattus norvegicus [1],4.2
